According to ChEMBL document CHEMBL1122345, “Antihypertensive agents: angiotensin converting enzyme inhibitors. 1-[3-(Acylthio)-3-aroylpropionyl]-L-prolines” (J Med Chem, 1983):

How the values were obtained:
[1] = target: T1, Angiotensin-converting enzyme (Rattus norvegicus) (UniProt P47820); assay: (§1) Change in mean arterial blood pressure (MABP) after 20 mg/kg (po) dosage in Aorta-Coated renal hypertensive rat at 0.5 h; format: functional, organism-based; set-up: dose 20 mg/kg
T1 sequence (whole entry): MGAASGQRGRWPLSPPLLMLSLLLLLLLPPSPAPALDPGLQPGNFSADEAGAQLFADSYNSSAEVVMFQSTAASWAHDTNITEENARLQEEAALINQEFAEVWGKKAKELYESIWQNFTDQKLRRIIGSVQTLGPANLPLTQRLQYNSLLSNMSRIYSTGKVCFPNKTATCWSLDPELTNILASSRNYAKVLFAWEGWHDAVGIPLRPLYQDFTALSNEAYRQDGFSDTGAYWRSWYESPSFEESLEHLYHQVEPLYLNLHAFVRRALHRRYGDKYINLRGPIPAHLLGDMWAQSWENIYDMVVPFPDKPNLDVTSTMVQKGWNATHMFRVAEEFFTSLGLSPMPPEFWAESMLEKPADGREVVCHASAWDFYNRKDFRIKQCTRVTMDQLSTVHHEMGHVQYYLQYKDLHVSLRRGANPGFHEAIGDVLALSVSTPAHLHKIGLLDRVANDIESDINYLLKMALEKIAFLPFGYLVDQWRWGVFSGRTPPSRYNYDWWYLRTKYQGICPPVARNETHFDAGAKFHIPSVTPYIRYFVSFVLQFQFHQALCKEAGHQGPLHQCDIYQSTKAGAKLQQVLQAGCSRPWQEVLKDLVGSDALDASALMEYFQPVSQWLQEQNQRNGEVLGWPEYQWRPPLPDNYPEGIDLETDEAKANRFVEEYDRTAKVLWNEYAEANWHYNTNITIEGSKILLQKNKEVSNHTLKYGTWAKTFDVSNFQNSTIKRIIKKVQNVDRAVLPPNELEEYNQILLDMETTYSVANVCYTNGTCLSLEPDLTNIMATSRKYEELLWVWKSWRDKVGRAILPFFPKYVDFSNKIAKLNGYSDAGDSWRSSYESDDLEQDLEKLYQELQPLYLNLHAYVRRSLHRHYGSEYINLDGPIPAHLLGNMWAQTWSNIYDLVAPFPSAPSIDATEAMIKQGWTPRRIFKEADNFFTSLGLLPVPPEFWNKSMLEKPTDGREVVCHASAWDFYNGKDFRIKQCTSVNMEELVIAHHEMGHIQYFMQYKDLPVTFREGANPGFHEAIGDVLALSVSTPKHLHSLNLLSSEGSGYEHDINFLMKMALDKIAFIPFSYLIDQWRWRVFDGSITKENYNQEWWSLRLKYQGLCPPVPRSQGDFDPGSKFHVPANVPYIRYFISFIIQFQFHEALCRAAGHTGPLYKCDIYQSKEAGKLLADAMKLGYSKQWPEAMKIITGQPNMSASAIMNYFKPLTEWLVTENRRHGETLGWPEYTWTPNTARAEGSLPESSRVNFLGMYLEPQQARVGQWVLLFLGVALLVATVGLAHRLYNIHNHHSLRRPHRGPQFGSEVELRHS
Outline: (§2)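 Oral gavage to conscious, unrestrained rats made hypertensive by complete aortic ligation between the renal artery origins; only rats with MABP ≥150 mmHg on days 4–6 after coarctation used. Vehicle: ethanol, polyethylene glycol, Tween-80, diluted with saline. Direct arterial pressure via indwelling carotid cannula implanted 24 h earlier; change vs vehicle controls, means ± standard error, unpaired Student's t test.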

[2] = target: T1, Angiotensin-converting enzyme (Rattus norvegicus); assay: Change in mean arterial blood pressure (MABP) after 20 mg/kg (po) dosage in Aorta-Coated renal hypertensive rat at 2.0 h; format: functional, organism-based; set-up: dose 20 mg/kg; outline: as §2
Rattus norvegicus = assay: as §1; format: functional; outline: as §2

SMILES | Delta MABP [1] [mmHg] | Delta MABP [2] [mmHg] | Delta MABP (Rattus norvegicus) [mmHg]
CC(=O)S[C@@H](C(=O)c1ccccc1)[C@@H](C)C(=O)N1CCC[C@H]1C(=O)O | -22.4 | -17.1 | –
CC(=O)SC(CC(=O)N1CCCC1C(=O)O)C(=O)c1cccc(F)c1 (stereo not given) | -17 | -5.43 | –
CC(=O)S[C@H](C(=O)c1ccc(Br)cc1)[C@@H](C)C(=O)N1CCC[C@H]1C(=O)O | -23.5 | -26.7 | –
CC(=O)SC(CC(=O)N1CCCC1C(=O)O)C(=O)c1ccc(Cl)cc1 (stereo not given) | – | -11.7 | -17.33
CC(=O)SC(CC(=O)N1CCCC1C(=O)O)C(=O)c1ccc(Br)cc1 (stereo not given) | -18.3 | -10.4 | –
O=C(SC(CC(=O)N1CCCC1C(=O)O)C(=O)c1ccc(F)cc1)c1ccccc1 (stereo not given) | -12 | -6.5 | –
CC(=O)SC(CC(=O)N1CCCC1C(=O)O)C(=O)c1ccccc1 (stereo not given) | – | -5.25 | -19.2
CC(=O)S[C@H](C(=O)c1cccc(F)c1)[C@@H](C)C(=O)N1CCC[C@H]1C(=O)O | -24.8 | -28 | –
O=C(SC(CC(=O)N1CCCC1C(=O)O)C(=O)c1ccccc1)c1ccccc1 (stereo not given) | -1 | -22.7 | –
O=C(SC(CC(=O)N1CCCC1C(=O)O)C(=O)c1ccc(Br)cc1)c1ccccc1 (stereo not given) | -10 | -14.3 | –
O=C(c1ccc(Br)cc1)C(S)CC(=O)N1CCCC1C(=O)O (stereo not given) | -8.8 | -12 | –
O=C(SC(CC(=O)N1CCCC1C(=O)O)C(=O)c1cccc(F)c1)c1ccccc1 (stereo not given) | -41 | 3.75 | –
CC(=O)SC(CC(=O)N1CCCC1C(=O)O)C(=O)c1cccc(C(F)(F)F)c1 (stereo not given) | -17.5 | -0.83 | –
CC(=O)SC(CC(=O)N1CCCC1C(=O)O)C(=O)c1ccc(C(C)(C)C)cc1 (stereo not given) | -30 | -19.2 | –
CC(=O)SC(CC(=O)N1CCCC1C(=O)O)C(=O)c1ccc2c(c1)CCC2 (stereo not given) | -18.5 | -30 | –
CC(=O)S[C@@H](C(=O)c1ccc(Br)cc1)[C@@H](C)C(=O)N1CCC[C@H]1C(=O)O | -27.1 | -31.3 | –
CC(=O)S[C@@H](C(=O)c1cccc(F)c1)[C@@H](C)C(=O)N1CCC[C@H]1C(=O)O | -17.5 | – | –
CC(=O)SC(CC(=O)N1CCCC1C(=O)O)C(=O)c1ccc2ccccc2c1 (stereo not given) | -17.3 | -6.67 | –
CC(=O)SC(C(=O)c1ccc(Cl)cc1)C(C)C(=O)N1CCCC1C(=O)O (stereo not given) | -24 | -30.5 | –
CC(=O)SC(CC(=O)N1CCCC1C(=O)O)C(=O)c1ccc(F)cc1 (stereo not given) | -15.8 | -14.7 | –
CC(=O)S[C@H](C(=O)c1ccccc1)[C@@H](C)C(=O)N1CCC[C@H]1C(=O)O | -23 | -23.2 | –
C[C@H](CS)C(=O)N1CCC[C@H]1C(=O)O | -27.7 | -21.7 | –
COc1ccc(C(=O)C(CC(=O)N2CCCC2C(=O)O)SC(C)=O)cc1F (stereo not given) | -12.7 | -11 | –
